Reference: ChEMBL document CHEMBL4616671, “Identification of N-Phenyl-7H-pyrrolo[2,3-d]pyrimidin-4-amine Derivatives as Novel, Potent, and Selective NF-κB Inducing Kinase (NIK) Inhibitors for the Treatment of Psoriasis” (J Med Chem, 2020)

Assays:
[1] = target: T1, Mitogen-activated protein kinase kinase kinase 14 (Homo sapiens, UniProt Q99558); assay: Inhibition of recombinant N-terminal GST-fused human NIK (319 to 947 residues) expressed in baculovirus expression system assessed as residual activity at 1 uM incubated for 120 mins in presence of ATP by ADP-glo based luminescence assay relative to control
Target sequence in this assay (Q99558 whole entry, looked up, the tested form may be a part): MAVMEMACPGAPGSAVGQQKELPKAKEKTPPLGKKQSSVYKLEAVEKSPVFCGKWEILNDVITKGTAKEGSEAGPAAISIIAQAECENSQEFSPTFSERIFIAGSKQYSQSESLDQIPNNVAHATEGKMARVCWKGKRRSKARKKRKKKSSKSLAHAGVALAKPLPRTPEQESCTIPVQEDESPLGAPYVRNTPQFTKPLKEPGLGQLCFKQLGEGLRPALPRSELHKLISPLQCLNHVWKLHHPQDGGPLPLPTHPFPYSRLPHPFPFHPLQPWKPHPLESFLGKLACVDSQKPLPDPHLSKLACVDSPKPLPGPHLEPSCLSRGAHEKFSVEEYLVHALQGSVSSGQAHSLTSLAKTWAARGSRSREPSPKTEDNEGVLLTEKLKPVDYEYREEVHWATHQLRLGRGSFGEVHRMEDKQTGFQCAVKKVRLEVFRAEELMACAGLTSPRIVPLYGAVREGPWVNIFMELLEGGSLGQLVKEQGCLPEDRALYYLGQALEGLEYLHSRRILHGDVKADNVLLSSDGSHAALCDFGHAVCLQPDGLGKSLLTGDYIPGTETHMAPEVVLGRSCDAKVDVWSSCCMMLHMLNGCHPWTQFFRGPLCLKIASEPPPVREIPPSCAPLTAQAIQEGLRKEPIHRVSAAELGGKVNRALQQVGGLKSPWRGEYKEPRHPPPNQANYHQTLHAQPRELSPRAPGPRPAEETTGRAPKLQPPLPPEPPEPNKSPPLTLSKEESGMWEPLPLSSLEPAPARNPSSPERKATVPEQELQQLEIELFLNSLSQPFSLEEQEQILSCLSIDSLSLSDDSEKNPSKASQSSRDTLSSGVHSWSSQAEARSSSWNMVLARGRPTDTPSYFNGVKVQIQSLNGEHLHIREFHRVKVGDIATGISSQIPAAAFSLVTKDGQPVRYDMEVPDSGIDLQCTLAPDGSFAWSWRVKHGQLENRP

[2] = target: T1, Mitogen-activated protein kinase kinase kinase 14; assay: Inhibition of recombinant N-terminal GST-fused human NIK (319 to 947 residues) expressed in baculovirus expression system incubated for 120 mins in presence of ATP by ADP-glo based luminescence assay
Procedure, shortened: (§1)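 ADP-Glo luminescence assay with recombinant human MAP3K14. Buffer: Tris pH 7.5, 2 mM DTT, 2 mM MgCl₂, 100 µM Na₃VO₄, 0.02 mg/mL BSA, 5% DMSO; ATP 10 µM. Reaction 120 min at room temperature; ADP-Glo reagent 40 min, then detection reagent 40 min. Mean ± SD from two independent experiments.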
Target sequence in this assay (Q99558 whole entry, the tested form may be a part): as the sequence (Q99558 whole entry, looked up, the tested form may be a part) above

[3] = Intrinsic hepatic clearance in monkey; format: ADME, Macaca mulatta; conditions: rhesus monkey, in vivo
Procedure, shortened: (§2)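 Scaled from microsomal intrinsic clearance: CLint,in vitro × microsomal protein per g liver × liver weight per kg body weight.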

[4] = Intrinsic clearance in dog liver microsomes assessed as per mg of protein incubated for 10 mins followed by potassium phosphate buffer addition and measured after 5 to 60 mins by LC-MS/MS analysis; format: ADME, Canis lupus familiaris, Microsome; conditions: read-out: CLH
Procedure, shortened: (§3)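 Rat, dog, monkey or human liver microsomes pre-incubated with compound at 37 °C for 10 min; reaction started after pre-warming and stopped at 5, 15, 30, 60 min with chilled quench containing tolbutamide and labetalol. No-cofactor control in 100 mM potassium phosphate for 60 min. LC-MS/MS analysis; first-order fit: k = −slope, T1/2 = 0.693/k, CLint = k/microsomal protein concentration.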

[5] = Elimination half life in monkey liver microsomes incubated for 10 mins followed by potassium phosphate buffer addition and measured after 5 to 60 mins by LC-MS/MS analysis; format: ADME, Macaca mulatta, Microsome; conditions: rhesus monkey, read-out: beta t1/2; procedure, shortened: as §3
[6] = Elimination half life in dog liver microsomes incubated for 10 mins followed by potassium phosphate buffer addition and measured after 5 to 60 mins by LC-MS/MS analysis; format: ADME, Canis lupus familiaris, Microsome; conditions: read-out: beta t1/2; procedure, shortened: as §3
[7] = Intrinsic hepatic clearance in dog; format: ADME, Canis lupus familiaris; conditions: in vivo; procedure, shortened: as §2
[8] = Elimination half life in human liver microsomes incubated for 10 mins followed by potassium phosphate buffer addition and measured after 5 to 60 mins by LC-MS/MS analysis; format: ADME, Microsome; conditions: read-out: beta t1/2; procedure, shortened: as §3
[9] = Intrinsic hepatic clearance in rat; format: ADME; conditions: in vivo; procedure, shortened: as §2
[10] = target: T1, Mitogen-activated protein kinase kinase kinase 14; assay: Inhibition of NIK in human BEAS2B cells assessed as reduction in LPS-induced IL-6 level preincubated for 8 hrs followed by LPS stimulation and measured after 24 hrs by ELISA; format: cell-based
Procedure, shortened: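 BEAS-2B cells were grown in DMEM with 10% FBS, seeded at 5000 cells/well, and cultured 24 h at 37 °C in 5% CO2. Compounds were given at 7 concentrations from 10 μM to 0.014 μM (3 replicate wells), with dexamethasone as positive control. After 8 h, LPS (20 μg/mL solution) was added for 24 h. Supernatant IL-6 was read by human IL-6 ELISA; two biological replicates.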
Target sequence in this assay (Q99558 whole entry, looked up, the tested form may be a part): as above

[11] = Elimination half life in rat liver microsomes incubated for 10 mins followed by potassium phosphate buffer addition and measured after 5 to 60 mins by LC-MS/MS analysis; format: ADME, Microsome; conditions: read-out: beta t1/2; procedure, shortened: as §3
[12] = Intrinsic clearance in rat liver microsomes assessed as per mg of protein incubated for 10 mins followed by potassium phosphate buffer addition and measured after 5 to 60 mins by LC-MS/MS analysis; format: ADME, Microsome; conditions: read-out: CLH; procedure, shortened: as §3
[13] = Intrinsic clearance in human liver microsomes assessed per mg of protein incubated for 10 mins followed by potassium phosphate buffer addition and measured after 5 to 60 mins by LC-MS/MS analysis; format: ADME, Microsome; conditions: read-out: CLH; procedure, shortened: as §3
[14] = system: T-cell; assay: Antiinflammatory activity in mouse T cells assessed as inhibition of conA-induced induced T cell proliferation at 0.4 uM incubated for 48 hrs by CCK8 assay relative to control; format: functional
[15] = Intrinsic clearance in monkey liver microsomes assessed as per mg of protein incubated for 10 mins followed by potassium phosphate buffer addition and measured after 5 to 60 mins by LC-MS/MS analysis; format: ADME, Macaca mulatta, Microsome; conditions: rhesus monkey, read-out: CLH; procedure, shortened: as §3
[16] = Intrinsic hepatic clearance in human; format: ADME; procedure, shortened: as §2
[17] = system: J774; assay: Antiinflammatory activity in mouse J774 cells assessed as inhibition of LPS-induced NO production at 1 uM preincubated for 2 hrs followed by LPS stimulation and measured after 22 hrs by Griess reagent based assay relative to control; format: functional
Procedure, shortened: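 J774 macrophages seeded at 2*10^4 cells/mL, 24 h at 37 °C 5% CO₂; compound in DMSO at 1 µM, 3 replicate wells, 2 h pre-incubation, then LPS at 1 ug/mL final for 22 h. Supernatant nitrite read with Griess reagent at 540 nm against a sodium nitrite standard curve. Inhibition % = (model − compound)/(model − control) NO ×100; mean ± SD, three independent experiments.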

[18] = target: T1, Mitogen-activated protein kinase kinase kinase 14; assay: Inhibition of NIK (unknown origin); procedure, shortened: as §1
Target sequence in this assay (Q99558 whole entry, the tested form may be a part): as the sequence (Q99558 whole entry, looked up, the tested form may be a part) above

[19] = system: T-cell; assay: Antiinflammatory activity in mouse T cells assessed as inhibition of conA-induced induced T cell proliferation at 2 uM incubated for 48 hrs by CCK8 assay relative to control; format: functional
[20] = system: T-cell; assay: Growth inhibition of mouse T cells at 10 uM after 48 hrs by CCK8 assay; format: cell-based
Procedure, shortened: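 Unstimulated mouse splenic T cells exposed to compound at 10 µM. Growth read by CCK-8 absorbance; […]. Mean ± SD, three independent experiments.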

Row | Compound | IC50 [2] [µM] | inhibition at 0.4 µM [14] [%] | inhibition at 1 µM [17] [%] | inhibition at 2 µM [19] [%] | also measured
1 | O=C(Nc1ccc(N2CCOCC2)c(Nc2ncnc3[nH]ccc23)c1)NC1CCCC1 | – | – | – | – | Activity [1]: 76.4%
2 | CC(O)(C(=O)Nc1ccc(N2CCOCC2)c(Nc2ncnc3[nH]ccc23)c1)c1nccs1 (configuration not stated) | 1.4 | – | – | – | –
3 | CC(O)(C#Cc1ccc2c(c1)N(c1nc(N)ncc1Cl)CC2)c1nccs1 (configuration not stated) | 0.0047 | 19 | 43.9 | 59.6 | CLH [3]: 300 mL/min/kg; microsomal CLint [4]: 192 µL/min/mg; half-life [5]: 6.66 min; half-life [6]: 7.22 min; CLH [7]: 276 mL/min/kg; half-life [8]: 33.9 min; CLH [9]: 254 mL/min/kg; inhibition [10]: Dose-dependent effect; half-life [11]: 9.82 min; microsomal CLint [12]: 141 µL/min/mg; microsomal CLint [13]: 40.8 µL/min/mg; microsomal CLint [15]: 208 µL/min/mg; CLH [16]: 38.6 mL/min/kg; Ki [18]: 0.0004 µM
4 | OC1(C#Cc2ccc(N3CCOCC3)c(Nc3ncnc4[nH]ccc34)c2)CCCCC1 | 1.27 | – | – | – | –
5 | CC(O)(C#Cc1ccc(OC2CCOCC2)c(Nc2ncnc3[nH]ccc23)c1)c1nccs1 (configuration not stated) | 0.112 | 19.9 | 68.3 | 42.9 | –
6 | CN1CCC(Oc2ccc(C#CC(C)(O)c3nccs3)cc2Nc2ncnc3[nH]ccc23)CC1 (configuration not stated) | 0.705 | – | – | – | –
7 | O=C(Nc1ccc(N2CCOCC2)c(Nc2ncnc3[nH]ccc23)c1)C1CCCC1 | – | – | – | – | Activity [1]: 77.3%
8 | CC(O)(C#Cc1ccc(N2CCOCC2)c(Nc2ccnc3[nH]ccc23)c1)c1nccs1 (configuration not stated) | 0.00659 | 19 | 60.4 | 50.2 | –
9 | CC(O)(C#Cc1cccc(Nc2ncnc3[nH]ccc23)c1)c1nccs1 (configuration not stated) | 1.64 | – | – | – | –
10 | CC(O)(C#Cc1ccc(N2CCOCC2)c(Nc2ncnc3[nH]ncc23)c1)c1nccs1 (configuration not stated) | 0.00863 | 14.8 | 35.9 | 24.7 | –
11 | CN(C)c1ccc(C#CC(C)(O)c2nccs2)cc1Nc1ncnc2[nH]ccc12 (configuration not stated) | 0.0225 | – | – | – | –
12 | CCN1CCN(c2ccc(C#CC(C)(O)c3nccs3)cc2Nc2ncnc3[nH]ccc23)CC1 (configuration not stated) | 0.0345 | 24.1 | 67.4 | 33.7 | –
13 | CCS(=O)(=O)N1CCN(c2ccc(C#CC(C)(O)c3nccs3)cc2Nc2ncnc3[nH]ccc23)CC1 (configuration not stated) | 0.00822 | 14 | 34.5 | 32.5 | –
14 | C[C@@H]1CN(c2ccc(C#CC(C)(O)c3nccs3)cc2Nc2ncnc3[nH]ccc23)CCN1 (some centres not stated) | 0.209 | – | – | – | –
15 | CC(C)(O)C#Cc1ccc(N2CCOCC2)c(Nc2ncnc3[nH]ccc23)c1 | 2.71 | – | – | – | –
16 | CC(O)(C#Cc1ccc(N2CC3CC2CN3)c(Nc2ncnc3[nH]ccc23)c1)c1nccs1 (configuration not stated) | 0.2 | – | – | – | –
17 | CN1CCN(c2ccc(C#CC(C)(O)c3nccs3)cc2Nc2ncnc3[nH]ccc23)CC1 (configuration not stated) | 0.0783 | 33 | 78.5 | 43.7 | –
18 | CC(O)(C#Cc1ccc(N2CCOCC2)c(Nc2c(Cl)cnc3[nH]ccc23)c1)c1nccs1 (configuration not stated) | > 10 | – | – | – | –

Row | Compound | IC50 [2] [µM] | inhibition at 0.4 µM [14] [%] | inhibition at 1 µM [17] [%] | inhibition at 2 µM [19] [%] | also measured
19 | C[C@@](O)(C#Cc1ccc(N2CCOCC2)c(Nc2ncnc3[nH]ccc23)c1)c1nccs1 | 0.012 | 37.6 | 100 | 61.2 | Activity [20]: Toxic
20 | CC(O)(C#Cc1ccc(N2CCOCC2)c(Nc2ccnc(N)n2)c1)c1nccs1 (configuration not stated) | 0.0114 | 27.4 | 58.5 | 31.4 | –
21 | CC(O)(C#Cc1ccc(N2CCN(S(=O)(=O)C3CC3)CC2)c(Nc2ncnc3[nH]ccc23)c1)c1nccs1 (configuration not stated) | 0.0162 | 16.9 | 37.2 | 32.3 | –
22 | CN(C)CCN(C)c1ccc(C#CC(C)(O)c2nccs2)cc1Nc1ncnc2[nH]ccc12 (configuration not stated) | 0.484 | – | – | – | –
23 | CC(O)(C#Cc1ccc(N2CCCC2)c(Nc2ncnc3[nH]ccc23)c1)c1nccs1 (configuration not stated) | 0.107 | – | – | – | –
24 | C[C@](O)(C#Cc1ccc(N2CCOCC2)c(Nc2ncnc3[nH]ccc23)c1)c1nccs1 | 0.136 | 39.5 | 74.3 | 60.1 | Activity [20]: Non-Toxic
25 | COCCN(C)c1ccc(C#CC(C)(O)c2nccs2)cc1Nc1ncnc2[nH]ccc12 (configuration not stated) | 0.0724 | 13.3 | 48 | 27.9 | –
26 | CC(O)(C#Cc1ccc(N2CCOCC2)c(Nc2ncnc3[nH]ccc23)c1)C1CCCC1 (configuration not stated) | 2.24 | – | – | – | –
27 | OC1(C#Cc2ccc(N3CCOCC3)c(Nc3ncnc4[nH]ccc34)c2)CCCC1 | 0.645 | – | – | – | –
28 | CC(O)(C#Cc1ccc(N2CCC(N3CCOCC3)CC2)c(Nc2ncnc3[nH]ccc23)c1)c1nccs1 (configuration not stated) | 0.0153 | 32.2 | 57.7 | 34.5 | –
29 | CC(=O)N1CCN(c2ccc(C#CC(C)(O)c3nccs3)cc2Nc2ncnc3[nH]ccc23)CC1 (configuration not stated) | 0.0178 | 16.2 | 29.3 | 31.5 | –
30 | CC(O)(C#Cc1ccc(N2CCOCC2)c(Nc2ncnc3sccc23)c1)c1nccs1 (configuration not stated) | 0.179 | – | – | – | –
31 | CC(O)(C#Cc1ccc(N2CCOCC2)c(Nc2c(F)cnc3[nH]ccc23)c1)c1nccs1 (configuration not stated) | 1.38 | – | – | – | –
32 | CC(O)(C#Cc1ccc(N2CCOCC2)c(Nc2ncnc3[nH]ccc23)c1)c1cccs1 (configuration not stated) | 0.0504 | – | – | – | –
33 | CC(O)(C#Cc1ccc(N2CCNCC2)c(Nc2ncnc3[nH]ccc23)c1)c1nccs1 (configuration not stated) | 0.0479 | 20.3 | 68 | 39.9 | –
34 | CN1CCCN(c2ccc(C#CC(C)(O)c3nccs3)cc2Nc2ncnc3[nH]ccc23)CC1 (configuration not stated) | 0.0601 | 35.5 | 67.3 | 47.7 | –
35 | C[C@H]1CN(c2ccc(C#CC(C)(O)c3nccs3)cc2Nc2ncnc3[nH]ccc23)CCN1 (some centres not stated) | 0.0692 | 38 | 62.9 | 49.5 | –
